In ChEMBL document CHEMBL3745667, “Identification of Noncompetitive Inhibitors of Cytosolic 5'-Nucleotidase II Using a Fragment-Based Approach” (J Med Chem, 2015):

How the values were obtained:
[1] = target: T1, Cytosolic purine 5'-nucleotidase (Homo sapiens, UniProt P49902); test: Inhibition of recombinant N-terminal truncated human cytosolic 5'-nucleotidase-2 assessed as inhibition of inosine 5'-monophosphate hydrolysis at 1 mM by rapid green malachite assay
Summary of the method: (§1)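 Purified recombinant N-terminally truncated cN-II expressed in E. coli, with IMP as substrate. Released phosphate was read by green malachite colorimetry. Inhibitor was tested at a single level, 0.2 mM or 1 mM. Compounds that are not water-soluble were added in DMSO, not exceeding 2% final.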

[2] = target: T1, Cytosolic purine 5'-nucleotidase; test: Inhibition of recombinant N-terminal truncated human cytosolic 5'-nucleotidase-2 assessed as inhibition of inosine 5'-monophosphate hydrolysis at 0.2 mM by rapid green malachite assay; summary of the method: as §1
RL [3] = test: Antiproliferative activity against human RL cells after 72 hrs by MTT assay in presence of fludarabine; assay type: functional, cell-based
[4] = target: T1, Cytosolic purine 5'-nucleotidase; test: Inhibition of recombinant N-terminal truncated human cytosolic 5'-nucleotidase-2 assessed as inhibition of inosine 5'-monophosphate hydrolysis by steady state kinetics with HPLC quantification
RL [5] = test: Antiproliferative activity against human RL cells after 72 hrs by MTT assay in presence of cladribine; assay type: functional, cell-based
RL [6] = test: Antiproliferative activity against human RL cells after 72 hrs by MTT assay; assay type: functional, cell-based
Summary of the method: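 MTT assay on RL human follicular lymphoma cells treated with a range of compound concentrations for 72 h. IC50 calculated with CompuSyn and given as the mean ± SEM of at least three independent experiments.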

RL [7] = test: Antiproliferative activity against human RL cells after 72 hrs by MTT assay in presence of clofarabine; assay type: functional, cell-based

T1 sequence (P49902 whole entry, the tested form may be a part): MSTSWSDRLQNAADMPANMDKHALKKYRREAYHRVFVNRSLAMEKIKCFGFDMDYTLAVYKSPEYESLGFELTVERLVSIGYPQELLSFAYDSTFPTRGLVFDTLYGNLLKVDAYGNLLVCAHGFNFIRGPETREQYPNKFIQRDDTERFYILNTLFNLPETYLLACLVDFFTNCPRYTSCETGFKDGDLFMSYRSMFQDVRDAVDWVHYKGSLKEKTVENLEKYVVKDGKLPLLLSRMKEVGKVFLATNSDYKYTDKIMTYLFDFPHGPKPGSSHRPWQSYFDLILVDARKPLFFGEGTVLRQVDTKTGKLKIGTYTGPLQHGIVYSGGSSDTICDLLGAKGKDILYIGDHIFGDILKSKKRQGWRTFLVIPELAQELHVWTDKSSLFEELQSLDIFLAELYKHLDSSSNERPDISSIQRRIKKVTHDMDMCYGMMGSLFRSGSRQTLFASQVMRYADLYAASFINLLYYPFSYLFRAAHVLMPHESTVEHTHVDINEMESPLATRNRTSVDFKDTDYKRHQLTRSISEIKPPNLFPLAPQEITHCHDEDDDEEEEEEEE

`O=C(Nc1ncnc2nc[nH]c12)c1ccccc1` was tested, and the inhibition [1] was 28%.

`OC(c1ccccc1)c1ccccc1` showed an inhibition [1] of 2%.

With `Nc1nc(Cl)c2nc[nH]c2n1` the inhibition [1] was 23%.

Compound `Nc1cccc2cnccc12` has an inhibition [1] of 30%.

Work on `Nc1[nH]cnc2ncnc1-2` yielded an inhibition [1] of 19%.

In the case of `Oc1ccc(-c2ccc(O)cc2)cc1`, the inhibition [1] is reported as 8%.

Work on `Oc1ccccc1-c1ccccc1` yielded an inhibition [1] of 19%.

`Nc1ccccc1-c1ccccc1` gave an inhibition [1] of 36%.

Compound `OCc1nc2ccccc2[nH]1` has an inhibition [1] of 11%.

`c1ccc(-c2c[nH]cn2)cc1` was tested, and the inhibition [1] was 36%.

In the case of `Oc1ccc2ccc(O)cc2c1`, the inhibition [1] is reported as 40%.

`c1ccc(CNc2ncnc3[nH]cnc23)cc1` was tested, and the inhibition [1] was 20%.

Compound `O=C1c2ccc(S(=O)(=O)O)cc2C(=O)c2ccc(S(=O)(=O)O)cc21` has an inhibition [2] of 20%, a CI95 (RL [3]) of 4.2 and a Ki [4] of 2000 µM. For the same compound, the CI95 (RL [5]) was 0.4, the IC50 (RL [6]) was 1040 µM and the CI95 (RL [7]) was 0.24.

Compound `Nc1ccc(-c2ccc(N)c(O)c2)cc1O` has an inhibition [1] of 23%.

In the case of `c1ccc(N2CCNCC2)nc1`, the inhibition [1] is reported as 0.5%.
